Measurements of several laboratories.
Protocols differ between the studies behind these lines.
Organism: Acinetobacter baumannii
Read-out: microbial growth

SMILES	assay	test system	conditions	MIC
CNC(C)C1CCC(N)C(OC2C(N)CC(N)C(OC3OCC(C)(O)C(NC)C3O)C2O)O1 (stereo not shown)	broth dilution	ATCCBAA1605		> 64 µg/mL
CCCCCCCCN=c1ccn(CCCCCCCCCCn2ccc(=NCCCCCCCC)cc2)cc1		ATCC17978		1 µM
C[C@@H](O)[C@H]1C(=O)N2C(C(=O)O)=C(S[C@@H]3CN[C@H](C(=O)N(C)C)C3)[C@H](C)[C@H]12	broth dilution	ATCC19606		0.5 µg/mL
CCCCCCC#Cc1cncc(-c2nnc(SCc3cc([N+](=O)[O-])cc([N+](=O)[O-])c3)n2CCOC2OC(CN)C(O)C2O)c1 (stereo not shown)	broth dilution	ATCC17978		64 µg/mL
CC1(C)S[C@@H]2[C@H](NC(=O)[C@H](N)c3ccccc3)C(=O)N2[C@H]1C(=O)O	broth dilution	ATCCBAA1605		> 64 µg/mL
CCCCCCC#Cc1cncc(-c2nnc(SCc3ccc([N+](=O)[O-])o3)n2CCCN)c1	broth dilution	ATCC17978		32 µg/mL
N[C@@H](Cc1c[nH]c2ccc(Cl)cc12)C(=O)O		ATCC17978	18 h	> 200 µM
[H]/N=C(\N/C(=N/[H])NCCCCCCNC(=N)NC(=N)Nc1ccc(Cl)cc1)Nc1ccc(Cl)cc1		ATCC17978		8 µM
CCCCCCC#Cc1cncc(-c2nnc(SCc3cc([N+](=O)[O-])cc([N+](=O)[O-])c3)n2C2CCNCC2)c1	broth dilution	ATCC17978		64 µg/mL
Nc1nc(-c2ccc3nc(-c4cc(C(F)(F)F)cc(C(F)(F)F)c4)[nH]c3c2)c[nH]1	broth dilution	AB5075		50 µM
